Screens as filed in PubChem BioAssay.
GPR7 antagonist – GPR7 receptor antagonists, primary screen, cell-based, fluorescence, single concentration. Neuropeptides B/W receptor type 1 (Homo sapiens), P48145. GPR7-expressing cells, fluorescence antagonist assay. inhibition, % at 4.4 µM. hit rate 1.1% among 290,000; in the data active = inhibition above about 16%, passing the limit was not always enough;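 also: cells stimulated with the agonist NPW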
OX1R antag-1 – antagonists of human orexin 1 receptor (OX1R) | inhibition, % at 6.6 µM | OX1R-expressing cells, FRET antagonist read-out | Orexin/Hypocretin receptor type 1 (Homo sapiens), O43613 | hit rate 1.8% among 330,000; in the data active = inhibition mostly above about 38%, no sharp cut-off; inactive = mostly below about 40%
Target sequence (O43613 whole entry, looked up): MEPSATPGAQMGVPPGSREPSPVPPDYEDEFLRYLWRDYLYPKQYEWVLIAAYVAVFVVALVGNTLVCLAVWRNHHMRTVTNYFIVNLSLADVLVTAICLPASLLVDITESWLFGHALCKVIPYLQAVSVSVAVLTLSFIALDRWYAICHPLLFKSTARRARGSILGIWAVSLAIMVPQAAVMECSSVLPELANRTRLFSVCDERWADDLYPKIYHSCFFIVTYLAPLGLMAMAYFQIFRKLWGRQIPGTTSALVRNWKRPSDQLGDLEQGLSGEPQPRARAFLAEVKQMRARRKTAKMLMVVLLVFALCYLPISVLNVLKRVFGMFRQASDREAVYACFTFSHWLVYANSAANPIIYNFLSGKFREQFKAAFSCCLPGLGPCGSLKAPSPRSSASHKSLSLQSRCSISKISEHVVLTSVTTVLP
OX1R antag-2 – OX1R (HCRTR1) antagonists, primary screen, fluorescence, CHO/OX1R cells, Fluo-8 calcium, orexin A. Orexin/Hypocretin receptor type 1 (Homo sapiens), O43613. Fluo-8 calcium fluorescence. inhibition, % at 5 µM. hit rate 0.43% among 330,000. AID 434989, 2010;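 active = inhibition above its plate's threshold, mean inhibition of all tested compounds on the plate plus 3 SD, cut at about 37% in these data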
CHO parental Ca – ATP-evoked calcium signal inhibitors, parental CHO, primary screen, counter-screen for OX1R antagonist project, cell-based, fluorescence, Fluo-8 calcium dye; hit rate 0.63% among 330,000; inhibition, % at 5.6 µM; parental CHO-K1, ATP-induced calcium, Fluo-8 fluorescence; AID 463079, 2010;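 active = inhibition above that plate's mean sample inhibition plus 3 SD, cut at about 26% in these data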
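Assay system: parental CHO cells; Read-out basis: percent inhibition of ATP-evoked calcium rise, normalized to controls; Benchmarks: ATP and no-ATP DMSO wells; Compound dosing: single nominal dose of 5.6 µM per compound; Signal: Fluo-8 calcium dye fluorescence; Also added: ATP as calcium-mobilizing challenge; Repeats: singlicate.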
TAAR1 antagonist – human TAAR1 antagonists, primary screen, Fluo-8 calcium fluorescence, CHO RD-HGA16 cells | Trace amine-associated receptor 1 (Homo sapiens), Q96RJ0 | antagonist | inhibition, % at 3 µM | hit rate 1.5% among 360,000 | AID 624466, 2012;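 active = inhibition above a per-plate cutoff, the mean inhibition of test compounds on that plate plus 3 SD, cut at about 49% in these data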
Target sequence (Q96RJ0 whole entry, looked up): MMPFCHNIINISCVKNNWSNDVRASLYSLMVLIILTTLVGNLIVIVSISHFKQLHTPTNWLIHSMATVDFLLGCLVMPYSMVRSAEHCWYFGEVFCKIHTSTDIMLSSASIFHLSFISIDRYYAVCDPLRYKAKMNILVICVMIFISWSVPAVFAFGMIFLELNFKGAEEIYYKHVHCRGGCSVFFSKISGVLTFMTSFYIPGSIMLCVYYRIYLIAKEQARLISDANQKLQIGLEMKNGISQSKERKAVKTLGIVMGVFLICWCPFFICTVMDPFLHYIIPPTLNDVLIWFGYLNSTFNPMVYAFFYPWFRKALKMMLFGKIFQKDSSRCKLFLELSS
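Test system – hTAAR1-expressing CHO RD-HGA16 cells, Gα16-coupled · Reagent – β-PEA at EC80 concentration, post-compound challenge · Compound dosing – 3 µM, single point · Timing – 140 s kinetic read after compound, 140 s after agonist · Detection – Fluo-8 intracellular calcium dye fluorescence, real-time kinetic reads · Control set – DMSO and EC80 PEA controls · Repeats – n of 1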
TAAR1 ag – human TAAR1 agonists, primary screen, Fluo-8 calcium fluorescence, CHO RD-HGA16 cells | hit rate 0.99% among 360,000 | Trace amine-associated receptor 1 (Homo sapiens), Q96RJ0 | activation, % at 3 µM | vehicle wells 0%, saturating PEA agonist 100% | AID 624467, 2012;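 active = activation above the mean activation of all test compounds in the run plus 3 SD, cut at about 38% in these data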
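Signal – calcium-sensitive Fluo-8 signal, excitation 470-495, emission 515-575 nm · System – RD-HGA16 (CHO) cells co-expressing Gα16 and hTAAR1 · Incubation – 17-24 h seeding, 75 min 37 °C dye, 30 min RT · Compound dosing – 3 µM single concentration · Repeats – no replicates (n 1)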
OX1R HTRF confirm – OX1R (HCRTR1) antagonists, confirmation, cell-based, HTRF; hit rate 49% among 1,800; OX1R-expressing cells, HTRF antagonist assay; inhibition, % at 6.6 µM; shares compounds with OX1R antag-1; in the data active = inhibition above about 55%;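 also: CHO cells expressing OX1R stimulated with orexin A at about EC80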
CHO-K1 HTRF cnt – signal inhibition in parental CHO-K1 cells, counter-screen for OX1R antagonist project, cell-based, HTRF; shares compounds with OX1R antag-1; HTRF counterscreen; inhibition, % at 6.6 µM; hit rate 48% among 1,800; in the data active = inhibition above about 17%
Numbers stand for hits; i = inactive; nt = no result shown. Compounds with a hit are over-represented: about 4.5% of the library has one in this group of screens.

SMILES	GPR7 antagonist	OX1R antag-1	OX1R antag-2	CHO parental Ca	TAAR1 antagonist	TAAR1 ag	OX1R HTRF confirm	CHO-K1 HTRF cnt
O=C(CC1Nc2ccccc2NC1=O)NCC1COc2ccccc2O1 (stereo not drawn)	i	79	i	i	nt	nt	65	i
CCOC(=O)C1(C(=O)OCC)N=C(c2ccccc2)C=C1c1ccccc1	nt	nt	nt	nt	i	i	nt	nt
O=C1COc2ccc(C(=O)COC(=O)CCCOc3ccccc3)cc2N1	nt	nt	nt	nt	i	i	nt	nt
CC(C)OC(=O)NCCOC(=O)Nc1ccccc1Cl	i	i	i	i	i	i	nt	nt
N#CCCN(C(=O)COC(=O)c1ccc2ccccc2n1)c1ccccc1	nt	i	i	i	i	i	nt	nt
Cc1cccc(CSc2ccc(S(=O)(=O)N3CCCC3)cn2)c1	nt	i	i	i	i	i	nt	nt
O=C(Nc1ccc(O)c(-c2nc3ccccc3s2)c1)C1=COCCO1	i	87.9	i	i	i	i	i	i
Cc1ccc2c(c1)n([O-])c1c([n+]2=O)CCCC1	i	i	i	i	i	i	nt	nt
O=c1[nH]c2cc3c(cc2cc1CN(Cc1cccs1)Cc1nnnn1Cc1ccco1)OCCO3	i	102.7	i	i	i	i	i	i
COC(=O)C1=C(C)N(Cc2ccc(Cl)cc2)C(=S)NC1c1cccc(F)c1 (stereo not drawn)	nt	nt	nt	nt	i	i	nt	nt
O=C(NCc1ccco1)C1CCCN(S(=O)(=O)c2cccc3nsnc23)C1 (stereo not drawn)	i	78	i	i	i	i	i	34
CC(=O)c1ccc(NC(=O)Nc2ccc3c(c2)N(C)C(=O)CS3)cc1	i	79	i	i	76	44	i	i
O=C(Nc1cccc(Cl)c1)Nc1ccc(Br)cc1F	i	82.5	i	i	i	i	i	i
O=C(COc1ccccc1)Nc1cccc2c1CCCC2	i	i	i	i	i	i	nt	nt
Cc1csc(NC(=O)CSCC(=O)O)c1-c1nc2ccccc2s1	i	83	i	i	i	i	88	i
COc1ccc2cc(C(=O)N3CCN(c4ccc(F)cc4)CC3)[nH]c2c1	i	i	i	i	i	i	nt	nt
O=C(CSc1nc2ccccc2[nH]1)Nc1cc(C(F)(F)F)ccc1N1CCOCC1	i	87	i	i	i	i	i	i
CSCCC(C(=O)NCc1ccccc1)n1c(C2CCN(C(C)=O)CC2)nc2ccccc21 (stereo not drawn)	nt	nt	nt	nt	i	i	nt	nt
COc1ccc(CCNC(=O)CCN2C(=O)c3cccc4cccc(c34)C2=O)cc1OC	i	i	i	i	i	i	nt	nt
COC(=O)c1c(NC(=O)c2ccco2)sc2c1C(C(=O)OC)CC2 (stereo not drawn)	i	80	i	i	i	i	62	i
CCOC(=O)Cc1n[nH]c(=O)c2ccccc12	i	i	i	i	i	i	nt	nt
CCCCN(CCCC)Cc1cc(=O)oc2ccccc12	nt	nt	nt	nt	i	i	nt	nt
O=C1CCCC(O)=C1N=Nc1cccc(S(=O)(=O)N2CCOCC2)c1	i	i	i	i	i	i	nt	nt
CCCC[n+]1ccc(-c2nc3ccc([N+](=O)[O-])cc3[nH]2)cc1	i	113	i	i	i	i	56	80
Cc1ccc(N=Cc2nc(-c3ccc(C)cc3)oc2O)cc1	i	nt	nt	nt	i	i	nt	nt
SMILES	GPR7 antagonist	OX1R antag-1	OX1R antag-2	CHO parental Ca	TAAR1 antagonist	TAAR1 ag	OX1R HTRF confirm	CHO-K1 HTRF cnt
COc1ccc2c(c1)O/C(=C\c1sccc1C)C2=O	i	81	i	i	i	i	i	i
COc1cccc2oc3cc(C#Cc4ccccn4)ccc3c(=O)c12	i	79	i	i	i	i	64	i
O=C(CCS(=O)(=O)c1cccc2nonc12)N1CCN(c2ccc(F)cc2)CC1	i	97	i	i	i	i	i	24
COc1ccc(-n2nc([N+](=O)[O-])c(=NC3CCN(Cc4ccccc4)CC3)n2O)cc1	i	79	i	i	i	i	61	55
O=C(NCCCn1ccnc1)c1cc([N+](=O)[O-])cc([N+](=O)[O-])c1	i	105	i	i	i	i	58	87
COc1ccc(C(=O)NC(=S)NNC(=O)c2cnccn2)cc1	i	i	i	i	i	i	nt	nt
Cc1noc(C)c1CS(=O)(=O)c1ccc([N+](=O)[O-])cc1	i	106.7	i	i	i	i	57.5	58.2
CCOCCCNc1nc2nc3ccc(C)cn3c(=O)c2cc1C(=O)NCC1CCCO1 (stereo not drawn)	i	112	i	i	i	i	i	78
Cc1ccccc1S(=O)(=O)Cc1ccc(C(=O)N2CCN(c3ncccn3)CC2)o1	i	i	i	i	i	i	nt	nt
CCCS(=O)(=O)NC(=O)C1(C)CCCN(C(=O)c2ccc(SC(F)(F)F)cc2)C1 (stereo not drawn)	nt	nt	nt	nt	i	i	nt	nt
CC1=CC(C)[C@H](/C=N/n2c(=O)[nH]c3c([nH]c4ccc(Br)cc43)c2=O)C(C)C1 (stereo partly drawn)	i	i	i	i	i	i	nt	nt
O=C(CN1C(=O)/C(=C/c2ccccc2F)Sc2ccccc21)NCCCN1CCOCC1	i	i	i	i	i	i	nt	nt
CCc1nc2c(OCc3ccc(Cl)cc3)cccn2c1N(C)C(=O)c1ccc2c(c1)OCO2	nt	nt	nt	nt	i	i	nt	nt
COc1ccc(CNC(=O)N(C)C[C@@H]2OCc3ccccc3-c3c(n(C)c4ccccc34)C(=O)N([C@@H](C)CO)C[C@@H]2C)cc1	nt	nt	nt	nt	i	i	nt	nt
Cc1cc(N(C)C)ccc1N=Nc1ccc2ncccc2c1	i	83.0	i	i	i	i	74.6	i
O=C(CSc1nc(O)c(C2CCCCC2)c(=O)[nH]1)Nc1ccccc1Cl	i	78.5	i	i	i	i	i	i
COc1cccc2oc3ccc(C#Cc4ccccn4)cc3c(=O)c12	i	85	i	i	i	i	91	i
CC(C)C[C@H]1CNC(=O)C(=O)N1C[C@H]1CCCN1C[C@H](CC(C)C)N1C[C@H](Cc2ccccc2)N(CCc2ccccc2)C(=O)C1=O	nt	nt	nt	nt	i	i	nt	nt
COC(=O)C1(C(=O)OC)C[C@H](c2ccc(OC)cc2)N(Cc2ccccc2OC)[C@@H]1c1ccccc1	nt	nt	nt	nt	i	i	nt	nt
O=[N+]([O-])c1ccc(C2=Nn3cnnc3SC2)cc1	i	88	i	i	i	i	58	93
Cc1noc(C)c1COC(=O)c1ccc(F)c(S(=O)(=O)N2CCCCC2)c1	i	i	i	i	i	i	nt	nt
